From PubChem BioAssay AID1296 (Columbia University Molecular Screening Center, 2008)
Hit rate of the full screen: of about 130,000 compounds, about 1,000 (0.77%) were called active. Another 1% or so got no clear call; they are omitted.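 How the source made its calls: active means activation at 2 µM above a set limit, confirmed on inspection of the cell images; inconclusive means above the set limit but not confirmed on image inspection; inactive means the rest.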 This excerpt belongs to a sample that is enriched for actives.

Assay: insulin gene promoter stimulation in islet cells – imaging, TRM-6 cells, eGFP reporter, cell count, primary screen (AID 1296);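 on activation: share of cells whose green reporter signal exceeds an intensity cutoff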
Details: at 2 µM; activation: stronger effect = higher value, plate-scaled: unstimulated 0, stimulated control 100; normalized cell count: measured here: cell count (toxicity)
How it was run: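 Test system: human fetal islet-derived TRM-6 cells with tamoxifen-inducible insulin promoter–eGFP reporter. Compound dosing: 2 µM final, single concentration. Incubation: tamoxifen pre-incubation 15 h overnight, then compound exposure 48 h at 37 °C. Signal: fixed-cell fluorescence microscopy, eGFP plus Hoechst.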

Row | SMILES | activation | normalized cell count [%]
1 | CC(O)c1nc2ccccc2n1Cc1ccc([N+](=O)[O-])cc1 (stereo not drawn) | -2.94% (inactive) | 149
2 | CCN1CCN(C(C(=O)NC2CCCC2)c2cc3c(cc2[N+](=O)[O-])OCO3)CC1 (stereo not drawn) | 6.67% (inactive) | 84.9
3 | Cc1nn(C)c(Oc2ccccc2)c1[N+](=O)[O-] | 7.04% (inactive) | 55.2
4 | COC(=O)Nc1sc2nc(C)cc(C)c2c1-n1cccc1 | -3.7% (inactive) | 74.8
5 | COc1cc(OC)cc(-c2nc3ccccc3c(=O)n2NC(=O)c2cccnc2Cl)c1 | -5.56% (inactive) | 107
6 | O=S(=O)(c1cccs1)N1CCc2ccccc2C1 | -90.9% (inactive) | 90.9
7 | CCN(CC)CC1(O)CCN(C(=O)c2ccc(Cl)c(Cl)c2)CC1 | 275% (active) | 33.3
8 | CC1(C)C2CC=C(/C=N/NC(=O)c3ccc(Cl)cc3)C1C2 (stereo not drawn) | -3.33% (inactive) | 104
9 | Cc1ccc(C(=O)N/C(=C/c2cccs2)C(=O)N2CCCCC2)cc1 | 0% (inactive) | 111
10 | CCCC(=O)Nc1ccc(C(=O)NCCCn2ccnc2)cc1 | 456% (active) | 48.4
11 | CS(=O)(=O)N(CC(=O)Nc1ccc(Cl)c(Cl)c1)C1CCCCC1 | 5.71% (inactive) | 124
12 | COc1ccc(C)cc1Nc1nc(-c2c(C)[nH]c3ccccc23)cs1 | -3.7% (inactive) | 68.8
13 | COc1ccc(-c2nc3ccccc3n2CCC(C)C)cc1OC | -9.86% (inactive) | 74.4
14 | Cc1nc2scc(-c3cccs3)c2c(=O)n1N | -9.8% (inactive) | 105
15 | O=C(CSc1nnc(-c2c[nH]c3ccccc23)o1)c1ccccc1 | 0% (inactive) | 133
16 | CCc1ccc(NC(=O)Nc2ccncc2)cc1 | 268% (active) | 67.1
17 | Cc1ccc2cc3cc(C(=O)N4CCCCCC4)oc3nc2c1 | 183% (active) | 233
18 | CC(C)CNC(=S)Nc1ccc(F)cc1 | -6.9% (inactive) | 136
19 | Cc1cccc(C(=O)Nc2ccc(C(=O)/C=C/c3cccs3)cc2)c1 | 9.3% (inactive) | 81.7
20 | Cc1ccsc1C1C(C#N)=C(N)OC2=C1C(=O)CC(C)(C)C2 (stereo not drawn) | 0% (inactive) | 62.4
21 | CCOc1ccc(S(=O)(=O)Nc2ccncc2)c(C)c1C | -72.7% (inactive) | 133
22 | O=C(c1ccccc1)c1ccc2nc(N3CCCCC3)c3nncn3c2c1 | 320% (active) | 70

Row | SMILES | activation | normalized cell count [%]
23 | Cc1[nH]c2ccccc2c1SCC(=O)Nc1nccs1 | 5.56% (inactive) | 140
24 | COc1cccc(OC)c1C(=O)Nc1ccc(Cc2ccncc2)cc1 | 6.67% (inactive) | 107
25 | CCCCc1nc(NCc2ccccc2)c(C#N)c2c1CCCC2 | -3.7% (inactive) | 115
26 | COC(=O)c1[nH]c2ccccc2c1NC(=O)CN1CCCc2ccccc21 | 209% (active) | 75.4
27 | O=C(CSCc1ccc([N+](=O)[O-])cc1)Nc1cccc(C(=O)Nc2ccccc2C(=O)O)c1 | 8.33% (inactive) | 107
28 | C/C(=N\NC(=O)c1ccc(NS(=O)(=O)c2cccs2)cc1)c1ccc2ccccc2c1 | 157% (inactive) | 72.7
29 | Cc1nc2ccccc2cc1C(=O)N/N=C/c1ccc([N+](=O)[O-])cc1 | -75% (inactive) | 81
30 | O=C(COc1ccccc1)N1CCc2ccccc2C1 | 3.45% (inactive) | 131
31 | O=C(CN1C(=O)CCC1=O)Nc1ccc(S(=O)(=O)N2CCOCC2)cc1 | -10% (inactive) | 72.6
32 | CC(CC(=O)O)C(=O)c1ccc(Cl)c([N+](=O)[O-])c1 (stereo not drawn) | 6.67% (inactive) | 136
33 | CCn1c(Cc2cccs2)nnc1SCC(=O)c1ccc(C)cc1 | 433% (active) | 93.9
34 | CCCn1nnnc1NC(=O)COc1ccc(Cl)cc1C | 9.09% (inactive) | 95.5
35 | Cc1cccc(CSc2nnc(Cn3c(=O)sc4ccccc43)n2C)c1 | -50% (inactive) | 79.6
36 | Cc1ccc(C(=O)N/C(=C\c2cccs2)C(=O)NCCc2ccccn2)cc1C | 392% (active) | 87.4
37 | Cc1cc(=O)oc(C)c1C(=O)N1CCCCC1 | 5.26% (inactive) | 82.9
38 | COC(=O)c1ccc(NC(=O)CSc2nnc(CNc3ccc(OC)cc3)n2C)cc1 | 0% (inactive) | 125
39 | Cc1ccc(S(=O)(=O)N(CC(=O)N2CCc3ccccc3C2)c2cccc(Cl)c2)cc1 | 5% (inactive) | 94.9
40 | CC1=NN(C(=O)Cc2ccc(C)cc2)C(O)(c2cccnc2)C1 (stereo not drawn) | -5.41% (inactive) | 170
41 | CCS(=O)(=O)c1ccc2oc(SCC(=O)N3c4ccccc4CC3C)nc2c1 (stereo not drawn) | 457% (active) | 101
42 | Cc1nc(SCc2ccc(F)cc2)c([N+](=O)[O-])[nH]1 | 9.09% (inactive) | 97.3
43 | N#C/C(=C\c1ccc(N2CCOCC2)o1)C(=O)N1CCOCC1 | 7.41% (inactive) | 99.1
44 | COc1cc(NC(=O)Nc2ccc(C)cc2)cc([N+](=O)[O-])c1 | -6.45% (inactive) | 133
